Results taken from ChEMBL document CHEMBL4390639, “Design, Synthesis, and Biological Evaluation of Novel Allosteric Protein Disulfide Isomerase Inhibitors” (J Med Chem, 2019).
pIC50: −log10 of the molar value. Activity calls are given as the source filed them. No cut-off for these calls is given here.

What was measured:
U-87 MG [1] = experiment: Cytotoxicity against human U87MG cells assessed as inhibition of cell growth measured after 72 hrs by MTT assay; format: functional, cell-based, U-87MG ATCC; details: Homo sapiens, U-87 MG, 72 h; read-out: IC50
How it was run: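 A172 and NU04 cells were seeded at 4000 cells/well and U87MG at 5000 cells/well, incubated overnight at 37 °C, 5% CO2, then exposed to compound or vehicle for 72 h. MTT (3 mg/mL) was added for 4 h, formazan was dissolved in DMSO, and absorbance was read at 570 nm. IC50 came from nonlinear regression; mean ± SD of at least three experiments.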

U-87 MG [2] = experiment: Inhibition of colony formation in human U87MG cells […] by crystal violet staining based assay; format: functional, cell-based; details: U-87MG ATCC
How it was run: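 Clonogenicity: U87MG cells seeded at 200 cells/well, left overnight, treated 24 h, then medium replaced and cells grown ten days. Stained 30 min with crystal violet, washed, imaged; normalized well intensity from three independent experiments.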

U-87 MG [3] = experiment: Induction of endoplasmic reticulum stress in human U87MG cells assessed as increase in GRP78 expression at 20 uM measured after 24 hrs by Western blot analysis; format: functional, cell-based; details: U-87MG ATCC
How it was run: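 ER-stress immunoblot: 0.5 x 10^6 U87MG cells/well treated for 24 h with 20 µM analogues, 1 µM PACMA31 or DMSO; tunicamycin 10 µg/mL for 2 or 24 h as positive control. Lysis in Tris/NaCl/Triton/SDS buffer with sonication; 30 µg protein on 10% gels, transferred to PVDF, GRP78 probed, fluorescence imaging.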

U-87 MG [4] = experiment: Up regulation of SESN2 gene expression in human U87MG cells at 10 uM incubated for 4 hrs followed by bromouridine addition during last 30 mins of incubation by TRIzol-reagent based Bru-Seq analysis relative to control; format: functional, U-87MG ATCC
How it was run: (§1)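 U87MG cells exposed to compound or DMSO vehicle for 4 h, with 2 mM bromouridine added for the final 30 min. Total RNA isolated with TRIzol; Bru-labelled nascent RNA captured on anti-BrdU antibody-conjugated magnetic beads and sequenced. Transcript abundance expressed as RPKM relative to DMSO. Experiment performed once.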

U-87 MG [5] = experiment: Up regulation of ATP6 V0D2 gene expression in human U87MG cells at 10 uM incubated for 4 hrs followed by bromouridine addition during last 30 mins of incubation by TRIzol-reagent based Bru-Seq analysis relative to control; format: functional, U-87MG ATCC; how it was run: as §1
U-87 MG [6] = experiment: Down regulation of E2F8 gene expression in human U87MG cells at 10 uM incubated for 4 hrs followed by bromouridine addition during last 30 mins of incubation by TRIzol-reagent based Bru-Seq analysis relative to control; format: functional, U-87MG ATCC
U-87 MG [7] = experiment: Down regulation of HIST1H2BC gene expression in human U87MG cells at 10 uM incubated for 4 hrs followed by bromouridine addition during last 30 mins of incubation by TRIzol-reagent based Bru-Seq analysis relative to control; format: functional, U-87MG ATCC
U-87 MG [8] = experiment: Down regulation of BARD1 gene expression in human U87MG cells at 10 uM incubated for 4 hrs followed by bromouridine addition during last 30 mins of incubation by TRIzol-reagent based Bru-Seq analysis relative to control; format: functional, U-87MG ATCC
U-87 MG [9] = experiment: Down regulation of RAD51 gene expression in human U87MG cells at 10 uM incubated for 4 hrs followed by bromouridine addition during last 30 mins of incubation by TRIzol-reagent based Bru-Seq analysis; format: functional, cell-based; details: U-87MG ATCC
How it was run: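 Nascent transcription (Bru-seq) in U87MG cells: treatment at 10 μM for 4 h, with 2 mM bromouridine added for the final 30 min. Total RNA isolated with TRIzol; Bru-labelled RNA captured using anti-BrdU antibody on magnetic beads, then sequenced. Transcript traces reported as RPKM compared with DMSO-treated cells. Single experiment.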

[10] = tested on: Protein disulfide-isomerase (Homo sapiens), P07237 [H256A]; experiment: Inhibition of recombinant human N-terminal His-tagged PDI H256A mutant expressed in Escherichia coli BL21 (DE3) pLysS at 10 uM assessed as reduction in enzyme-mediated bovine insulin aggregation
Sequence of Protein disulfide-isomerase (Homo sapiens), P07237 [H256A] (P07237 whole entry H256A): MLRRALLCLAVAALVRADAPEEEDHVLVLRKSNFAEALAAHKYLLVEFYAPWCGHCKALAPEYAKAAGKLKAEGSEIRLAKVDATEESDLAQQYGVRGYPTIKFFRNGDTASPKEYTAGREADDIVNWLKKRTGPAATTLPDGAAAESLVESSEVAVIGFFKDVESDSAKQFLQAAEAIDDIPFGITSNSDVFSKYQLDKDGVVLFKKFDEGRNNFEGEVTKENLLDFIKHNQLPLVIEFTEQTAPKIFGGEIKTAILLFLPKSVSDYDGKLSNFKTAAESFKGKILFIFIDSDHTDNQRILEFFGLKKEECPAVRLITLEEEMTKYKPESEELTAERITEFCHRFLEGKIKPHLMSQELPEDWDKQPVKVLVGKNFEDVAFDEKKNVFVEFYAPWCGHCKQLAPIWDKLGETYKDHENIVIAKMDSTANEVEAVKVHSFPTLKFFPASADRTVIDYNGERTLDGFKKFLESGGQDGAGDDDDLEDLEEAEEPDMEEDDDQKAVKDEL
How it was run: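 Insulin reductase assay against H256A PDI: 0.4 μM enzyme preincubated with compounds at 10 μM for 1 h at 37 °C in 100 mM sodium phosphate, 2 mM EDTA, 8 μM DTT, pH 7.0. Then 500 μM DTT and 130 μM bovine insulin added; aggregation read at 620 nm at room temperature. Activity % from OD change at 0 and 80 min, relative to PDI and DTT-only controls; three experiments.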

U-87 MG [11] = experiment: Cytotoxicity against human U87MG cells assessed as inhibition of cell proliferation at <IC50 measured after 72 hrs by MTT assay relative to control; format: functional, U-87MG ATCC
[12] = tested on: Protein disulfide-isomerase (Homo sapiens), P07237 [C53S,C397S]; experiment: Binding affinity to recombinant human N-terminal His-tagged PDI C53S/C397S double mutant expressed in Escherichia coli BL21 (DE3) pLysS assessed as change in melting temperature at 100 uM by ROX dye based thermal shift assay
Sequence of Protein disulfide-isomerase (Homo sapiens), P07237 [C53S,C397S] (P07237 whole entry C53S/C397S): as the sequence (P07237 whole entry H256A) above, with C53S, A256H, C397S counted along it
How it was run: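 Purified wild-type, C53S/C397S or H256A PDI at 0.5 mg/mL in 50 mM Tris, pH 7.0, with or without 100 μM compound, was mixed with ROX dye in a 20 µL well. DMSO (5% in buffer) was the control. Samples were heated 25–99 °C at 1 °C/min, and the Boltzmann melting temperature shift versus DMSO was reported. Mean ± SD of three experiments.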

U-87 MG [13] = experiment: Down regulation of HLA-DQB1 gene expression in human U87MG cells at 16 uM incubated for 4 hrs followed by bromouridine addition during last 30 mins of incubation by TRIzol-reagent based Bru-Seq analysis relative to control; format: functional, U-87MG ATCC; how it was run: as §1
U-87 MG [14] = experiment: Down regulation of GGT4P gene expression in human U87MG cells at 16 uM incubated for 4 hrs followed by bromouridine addition during last 30 mins of incubation by TRIzol-reagent based Bru-Seq analysis relative to control; format: functional, U-87MG ATCC
U-87 MG [15] = experiment: Down regulation of AC010931.3 gene expression in human U87MG cells at 16 uM incubated for 4 hrs followed by bromouridine addition during last 30 mins of incubation by TRIzol-reagent based Bru-Seq analysis relative to control; format: functional, U-87MG ATCC
[16] = biological target: Protein disulfide-isomerase (Homo sapiens, UniProt P07237); experiment: Inhibition of recombinant human N-terminal His-tagged PDI expressed in Escherichia coli BL21 (DE3) pLysS assessed as reduction in enzyme-mediated bovine insulin aggregation at 40 uM measured after 1 hr in presence of 1 to 2 mM NAC
Sequence of Protein disulfide-isomerase (P07237 18-508 limits assumed): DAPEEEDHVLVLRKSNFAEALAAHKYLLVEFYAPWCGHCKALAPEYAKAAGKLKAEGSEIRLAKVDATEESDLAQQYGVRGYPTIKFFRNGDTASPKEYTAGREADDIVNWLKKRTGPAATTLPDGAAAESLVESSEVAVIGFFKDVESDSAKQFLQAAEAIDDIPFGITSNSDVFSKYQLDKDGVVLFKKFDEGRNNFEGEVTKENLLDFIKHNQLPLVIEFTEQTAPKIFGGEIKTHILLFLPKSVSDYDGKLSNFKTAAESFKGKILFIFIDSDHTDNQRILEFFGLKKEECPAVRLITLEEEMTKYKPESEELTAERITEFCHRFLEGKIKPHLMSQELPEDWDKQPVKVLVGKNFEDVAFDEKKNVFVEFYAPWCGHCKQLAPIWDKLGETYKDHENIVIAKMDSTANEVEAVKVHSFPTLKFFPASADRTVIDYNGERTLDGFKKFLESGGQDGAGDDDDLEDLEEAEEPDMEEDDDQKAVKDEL
How it was run: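 Compounds pretreated with NAC for 30 min at 37 °C, then added to the insulin reductase assay at final 40 μM compound with 0, 1, 2 or 5 mM NAC. The assay uses 0.4 μM PDI preincubated 1 h at 37 °C, then DTT and bovine insulin, read at 620 nm, with % activity at 80 min.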

D54 cell line = experiment: Inhibition of colony formation in 1 to 6 Gy-irradiated human D54 cells at 1 uM measured after 10 to 12 days by crystal violet staining based assay; format: functional, cell-based
How it was run: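 D54 cells irradiated at 0, 1, 2, 4 or 6 Gy and plated immediately at 200–1000 cells/well according to dose. Treated with DMSO, 0.05 μM PACMA31 or 1 μM compounds, grown 10–12 days, then colonies stained with 0.1% crystal violet.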

| Compound | pIC50 (U-87 MG [1]) | inhibition (U-87 MG [2]) | Activity (U-87 MG [3]) | fold change (FC) (U-87 MG [4]) | fold change (FC) (U-87 MG [5]) | fold change (FC) (U-87 MG [6]) | fold change (FC) (U-87 MG [7]) | fold change (FC) (U-87 MG [8]) | Activity (U-87 MG [9]) | inhibition [10] | inhibition (INH) (U-87 MG [11]) [%] | Activity [12] | fold change (FC) (U-87 MG [13]) | fold change (FC) (U-87 MG [14]) | fold change (FC) (U-87 MG [15]) | inhibition [16] | inhibition (D54 cell line) |
| --- | --- | --- | --- | --- | --- | --- | --- | --- | --- | --- | --- | --- | --- | --- | --- | --- | --- |
| CCCCCN(CCCCC)S(=O)(=O)c1ccc(C(=O)/C=C/c2cccc(C#N)c2)cc1 | 5.25 | Dose-dependent effect | Active | 26.9 | 11.9 | 2.4 | 2.3 | 2.3 | Active | inactive |  |  |  |  |  |  |  |
| COC(=O)c1cccc(/C=C/C(=O)c2cccc(O)c2)c1 | 4.78 | Dose-dependent effect | Active |  |  |  |  |  |  | inactive | >50 | Active | 3.7 | 3.3 | 3.2 | Active |  |
| N#Cc1cccc(/C=C/C(=O)c2ccc(O)cc2)c1 | 4.97 to 4.99 | Dose-dependent effect | Active |  |  |  |  |  |  | inactive |  | Active |  |  |  |  | Active |
| O=C(/C=C/c1ccc(-c2cccnc2)cc1)c1cccc(O)c1 | 4.97 | Dose-dependent effect | Active |  |  |  |  |  |  | inactive | >50 | Active |  |  |  |  | Active |
| CCCCCN(CCCCC)S(=O)(=O)c1ccc(C(=O)/C=C/c2cccc(O)c2)cc1 | 4.82 | Dose-dependent effect | Active |  |  |  |  |  |  | Active |  | Active |  |  |  | Active |  |
